From ChEMBL document CHEMBL2016554, “Synthesis, biological evaluation and molecular docking studies of 1,3,4-oxadiazole derivatives as potential immunosuppressive agents” (Bioorg Med Chem, 2012) come the findings set out here.

pIC50: −log10 of the molar value.

A short description of series [1]: Cytotoxicity against BALB/c mouse lymph node cells at 10 uM after 24 hrs MTT assay. (Formazan colour is commonly taken as a measure of viable cells.)
The nature of series [2]: Immunosuppressive activity in BALB/c mouse lymph node cells assessed as inhibition of concanavalin A-stimulated cell proliferation at 1 uM administered 24 hrs post concanavalin A stimulation and measured 72 hrs after compound dosing by MTT assay. Type of series: functional. Put shortly:
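BALB/c mouse lymph node cells, 5 × 10^5 per well, stimulated with 5 µg/mL ConA for 24 h, then left untreated or given compound at 1 µM for 72 h. MTT added 4 h before the end, formazan dissolved in DMSO, OD570 read. Inhibition = (control OD570 − compound OD570)/control OD570 × 100, with untreated cells as control. Values are means of three experiments.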

Series [3] can be described thus: Inhibition of N-terminal His-tagged bovine PI3Kgamma expressed in Sf21 cells using L-alpha-phosphatidylinositol substrate by TLC based phosphor imaging. Also on record: species or system Bos taurus.
For series [4], the target named is Phosphatidylinositol 4,5-bisphosphate 3-kinase catalytic subunit beta isoform (Homo sapiens, UniProt P42338). Put plainly: Inhibition of human wild type PI3Kbeta expressed in Sf21 cells co-expressing N-terminal His-tagged human p85a using L-alpha-phosphatidylinositol substrate by TLC based phosphor imaging.
Series [5] addresses Phosphatidylinositol 4,5-bisphosphate 3-kinase catalytic subunit alpha isoform (Mus musculus, UniProt P42337). Put plainly: Inhibition of mouse wild type PI3Kalpha expressed in Sf21 cells co-expressing N-terminal His-tagged human p85a using L-alpha-phosphatidylinositol substrate by TLC based phosphor imaging.
Series [6] has as its target T1, Phosphatidylinositol 4,5-bisphosphate 3-kinase catalytic subunit delta isoform (Homo sapiens, UniProt O00329).
T1 sequence (O00329 whole entry): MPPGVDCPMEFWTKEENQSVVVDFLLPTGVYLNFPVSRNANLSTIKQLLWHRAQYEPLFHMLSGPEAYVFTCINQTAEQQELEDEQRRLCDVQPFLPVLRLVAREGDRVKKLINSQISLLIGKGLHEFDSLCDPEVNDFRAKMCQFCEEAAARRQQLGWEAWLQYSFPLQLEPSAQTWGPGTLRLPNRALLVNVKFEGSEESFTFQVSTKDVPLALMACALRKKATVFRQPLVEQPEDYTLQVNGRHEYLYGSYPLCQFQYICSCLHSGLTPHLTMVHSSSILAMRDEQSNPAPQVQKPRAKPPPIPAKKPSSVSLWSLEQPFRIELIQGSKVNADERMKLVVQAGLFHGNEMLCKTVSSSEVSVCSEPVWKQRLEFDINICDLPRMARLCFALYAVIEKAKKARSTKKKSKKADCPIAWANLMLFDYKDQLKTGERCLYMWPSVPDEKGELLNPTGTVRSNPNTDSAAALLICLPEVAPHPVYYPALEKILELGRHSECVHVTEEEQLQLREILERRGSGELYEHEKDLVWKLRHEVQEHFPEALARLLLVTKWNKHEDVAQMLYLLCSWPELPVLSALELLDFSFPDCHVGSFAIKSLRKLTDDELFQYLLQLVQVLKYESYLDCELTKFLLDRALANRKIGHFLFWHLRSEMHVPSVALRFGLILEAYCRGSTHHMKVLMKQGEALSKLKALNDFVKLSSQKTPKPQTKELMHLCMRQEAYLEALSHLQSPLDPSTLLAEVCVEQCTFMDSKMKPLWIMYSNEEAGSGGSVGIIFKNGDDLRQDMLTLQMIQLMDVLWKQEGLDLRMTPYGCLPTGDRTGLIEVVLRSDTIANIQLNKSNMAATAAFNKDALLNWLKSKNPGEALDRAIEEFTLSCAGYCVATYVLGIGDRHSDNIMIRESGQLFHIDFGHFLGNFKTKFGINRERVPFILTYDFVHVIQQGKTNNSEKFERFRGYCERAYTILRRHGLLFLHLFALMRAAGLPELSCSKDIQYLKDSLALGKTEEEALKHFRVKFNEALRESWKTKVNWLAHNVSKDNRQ
Put plainly: Inhibition of PI3Kdelta expressed in cells co-expressing N-terminal His-tagged human p85a using L-alpha-phosphatidylinositol substrate by TLC based phosphor imaging. Type of series: cell-based.

The nature of series [7]: Induction of apoptosis in BALB/c mouse concanavalin A-stimulated lymph node cells assessed as late apoptotic cells at 1 uM administered 24 hrs post concanavalin A stimulation and measured 24 hrs after by Annexin-V-FITC/propidium iodide staining based flow cytometry (reference value: 17.49 %). Type of series: functional.
Series [8] in a line: Induction of apoptosis in BALB/c mouse concanavalin A-stimulated lymph node cells assessed as early apoptotic cells at 4 uM administered 24 hrs post concanavalin A stimulation and measured 24 hrs after by Annexin-V-FITC/propidium iodide staining based flow cytometry (reference value: 4.52 %). Type of series: functional. Background: Flow cytometry measures light scatter and fluorescence of single cells or particles in a stream.

A short description of series [9]: Induction of apoptosis in BALB/c mouse concanavalin A-stimulated lymph node cells assessed as early apoptotic cells at 16 uM administered 24 hrs post concanavalin A stimulation and measured 24 hrs after by Annexin-V-FITC/propidium iodide staining based flow cytometry (reference value: 4.52 %). Type of series: functional.
A short description of series [10]: Induction of apoptosis in BALB/c mouse concanavalin A-stimulated lymph node cells assessed as late apoptotic cells at 16 uM administered 24 hrs post concanavalin A stimulation and measured 24 hrs after by Annexin-V-FITC/propidium iodide staining based flow cytometry (reference value: 17.49 %). Type of series: functional.
Series [11] can be described thus: Induction of apoptosis in BALB/c mouse concanavalin A-stimulated lymph node cells assessed as early apoptotic cells at 1 uM administered 24 hrs post concanavalin A stimulation and measured 24 hrs after by Annexin-V-FITC/propidium iodide staining based flow cytometry (reference value: 4.52 %). Type of series: functional.
Series [12] can be described thus: Induction of apoptosis in BALB/c mouse concanavalin A-stimulated lymph node cells assessed as late apoptotic cells at 4 uM administered 24 hrs post concanavalin A stimulation and measured 24 hrs after by Annexin-V-FITC/propidium iodide staining based flow cytometry (reference value: 17.49 %). Type of series: functional.
For series [13], the system named is Mus musculus. Put plainly: Induction of apoptosis in BALB/c mouse concanavalin A-stimulated lymph node cells assessed as late apoptotic cells administered 24 hrs post concanavalin A stimulation and measured 24 hrs after by Annexin-V-FITC/propidium iodide staining based flow cytometry. Type of series: functional.

Phosphatidylinositol 4,5-bisphosphate 3-kinase catalytic subunit beta isoform, sequence (P42338 whole entry, canonical isoform): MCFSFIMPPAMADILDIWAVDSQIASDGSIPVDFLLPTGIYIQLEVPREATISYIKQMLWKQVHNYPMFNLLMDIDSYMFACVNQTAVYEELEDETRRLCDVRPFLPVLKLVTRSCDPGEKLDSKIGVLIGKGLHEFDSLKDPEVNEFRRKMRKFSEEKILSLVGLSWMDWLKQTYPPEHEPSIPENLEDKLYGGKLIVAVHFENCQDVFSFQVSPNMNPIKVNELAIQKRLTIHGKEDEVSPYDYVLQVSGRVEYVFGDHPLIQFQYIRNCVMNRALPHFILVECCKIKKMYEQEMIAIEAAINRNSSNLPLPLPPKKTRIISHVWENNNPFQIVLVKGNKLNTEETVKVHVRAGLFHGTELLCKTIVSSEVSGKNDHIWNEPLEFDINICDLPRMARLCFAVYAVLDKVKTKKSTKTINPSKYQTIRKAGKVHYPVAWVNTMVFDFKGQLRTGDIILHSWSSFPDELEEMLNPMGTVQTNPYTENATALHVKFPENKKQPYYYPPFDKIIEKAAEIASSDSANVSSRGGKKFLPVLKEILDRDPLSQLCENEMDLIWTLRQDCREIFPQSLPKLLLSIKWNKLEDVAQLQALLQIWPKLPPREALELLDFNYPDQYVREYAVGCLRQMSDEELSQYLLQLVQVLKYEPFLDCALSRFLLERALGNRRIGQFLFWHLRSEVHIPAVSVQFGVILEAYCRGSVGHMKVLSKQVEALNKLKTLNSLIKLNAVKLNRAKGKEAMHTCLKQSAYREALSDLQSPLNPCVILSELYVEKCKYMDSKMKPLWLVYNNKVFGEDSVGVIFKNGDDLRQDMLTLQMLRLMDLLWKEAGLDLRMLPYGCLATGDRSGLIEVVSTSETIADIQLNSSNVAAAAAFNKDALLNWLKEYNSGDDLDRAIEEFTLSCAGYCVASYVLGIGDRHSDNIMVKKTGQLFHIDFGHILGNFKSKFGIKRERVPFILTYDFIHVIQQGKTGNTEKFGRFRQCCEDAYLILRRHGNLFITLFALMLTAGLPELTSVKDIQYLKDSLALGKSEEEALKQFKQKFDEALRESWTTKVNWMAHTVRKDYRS
Phosphatidylinositol 4,5-bisphosphate 3-kinase catalytic subunit alpha isoform, sequence (P42337 whole entry, canonical isoform): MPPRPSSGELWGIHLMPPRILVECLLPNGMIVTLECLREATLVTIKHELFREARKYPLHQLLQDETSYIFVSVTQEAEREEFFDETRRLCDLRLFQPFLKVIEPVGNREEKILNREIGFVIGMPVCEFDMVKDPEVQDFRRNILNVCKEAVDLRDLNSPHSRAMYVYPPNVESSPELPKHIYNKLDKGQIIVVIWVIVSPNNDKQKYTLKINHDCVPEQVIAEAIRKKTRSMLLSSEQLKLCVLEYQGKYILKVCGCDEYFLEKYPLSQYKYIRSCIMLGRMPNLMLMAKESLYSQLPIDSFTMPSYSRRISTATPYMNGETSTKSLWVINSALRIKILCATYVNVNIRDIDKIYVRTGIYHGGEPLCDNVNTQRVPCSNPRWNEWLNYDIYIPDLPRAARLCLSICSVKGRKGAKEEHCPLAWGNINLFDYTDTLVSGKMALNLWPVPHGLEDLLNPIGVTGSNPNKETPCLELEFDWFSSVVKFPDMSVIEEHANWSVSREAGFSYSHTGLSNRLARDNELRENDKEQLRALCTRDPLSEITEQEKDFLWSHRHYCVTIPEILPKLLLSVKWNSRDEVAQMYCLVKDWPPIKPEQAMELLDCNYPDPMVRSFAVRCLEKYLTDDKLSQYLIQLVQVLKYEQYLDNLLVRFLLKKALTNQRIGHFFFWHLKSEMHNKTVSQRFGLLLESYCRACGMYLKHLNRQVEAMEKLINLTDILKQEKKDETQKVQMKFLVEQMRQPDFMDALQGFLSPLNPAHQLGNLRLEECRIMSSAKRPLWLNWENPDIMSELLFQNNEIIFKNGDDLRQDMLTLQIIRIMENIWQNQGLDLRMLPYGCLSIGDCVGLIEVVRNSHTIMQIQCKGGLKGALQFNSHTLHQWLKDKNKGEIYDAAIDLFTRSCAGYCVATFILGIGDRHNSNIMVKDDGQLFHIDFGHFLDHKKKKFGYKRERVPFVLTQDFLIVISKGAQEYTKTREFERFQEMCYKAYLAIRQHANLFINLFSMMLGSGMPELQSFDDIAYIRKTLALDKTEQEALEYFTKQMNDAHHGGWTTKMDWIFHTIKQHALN

In the case of `Cc1cccc(CSc2nnc(-c3ccc(C)cc3O)o2)c1`, in [1], the OD is reported as 0.8. Also, the “inhibition (INH)” value in [2] is listed as 5.22%.
Compound `COc1ccc(CSc2nnc(-c3ccc(C)cc3O)o2)cc1` yielded an OD in series [1] of 0.83. The “inhibition (INH)” value in [2] turned out to be 13.67%.
The matching figures for `Cc1ccc(-c2nnc(SCc3ccc(Cl)cc3)o2)c(O)c1`: 0.75 and 13.4%.
What is called pIC50 is −log10 of the IC50, conventionally taken in molar units. Higher therefore signals a small IC50. As to `COc1cccc(CSc2nnc(-c3ccc(C)cc3O)o2)c1`, the pIC50 in [3] was 5.59; in series [4], 4.87; in series [5] it was 5.71; in series [6] it was under 4.00. This compound also showed an OD in series [1] of 0.87. In addition, in series [2], the “inhibition (INH)” value is 20.59%.
Consider `COc1ccc(C(=O)O)c(O)c1` [4-METHOXYSALICYLIC ACID], for which the “inhibition (INH)” value in series [2] is recorded as 7.34%.
Consider `Cc1ccc(-c2nnc(SCc3cccc([N+](=O)[O-])c3)o2)c(O)c1`, for which the OD in series [1] is listed as 0.81. Also, in series [2], the “inhibition (INH)” value is -4.36%.
Consider `COc1ccc(-c2nnc(SCc3ccc([N+](=O)[O-])cc3)o2)c(O)c1`, for which the OD in series [1] worked out at 0.83. For the same compound, in series [2], the “inhibition (INH)” value stood at 14.39%.
`Cc1ccc(-c2nnc(SCc3ccccc3Cl)o2)c(O)c1` yielded an OD in series [1] of 0.79. Also, the “inhibition (INH)” value in series [2] was determined as 8.99%.
For `Cc1ccc(C(=O)O)c(O)c1`, the “inhibition (INH)” value in series [2] was 3.52%.
In [1], `COc1ccc(-c2nnc(SCc3ccccc3)o2)c(O)c1` had an OD of 0.81. Besides, the “inhibition (INH)” value in series [2] was determined as 4.5%.
Regarding `Cc1ccc(-c2nnc(SCc3cccc(Cl)c3)o2)c(O)c1`, the OD in series [1] was 0.7. Also, the “inhibition (INH)” value in series [2] is given as -0.72%.
Taken in the same sequence, the figures for `COc1ccc(-c2nnc(SCc3cccc(C)c3)o2)c(O)c1` were 1.12 and 16.28%.
`COc1ccc(-c2nnc(SCc3ccccc3[N+](=O)[O-])o2)c(O)c1`: the OD in [1] was 0.91. Moreover, in [2], the “inhibition (INH)” value turned out to be 3.96%.
Taken in the same sequence, the figures for `Cc1ccc(-c2nnc(SCc3ccccc3[N+](=O)[O-])o2)c(O)c1` were 0.74 and 11.42%.
The matching figures for `COc1ccc(-c2nnc(SCc3ccccc3Cl)o2)c(O)c1`: 0.89 and 17.36%.
The matching figures for `Cc1ccc(-c2nnc(SCc3ccccc3F)o2)c(O)c1`: 0.82 and -6.92%.
With `COc1ccc(-c2nnc(SCc3ccccc3F)o2)c(O)c1`, the pIC50 was 6.23 in series [3], 4.29 in series [4], 4.47 in series [5] and 4.72 in series [6]. The compound also had an OD in series [1] of 0.79. In addition, in series [2], the “inhibition (INH)” value is 34.35%.
Turning to `C/C=C/C[C@@H](C)[C@@H](O)[C@H]1C(=O)N[C@@H](CC)C(=O)N(C)CC(=O)N(C)[C@@H](CC(C)C)C(=O)N[C@@H](C(C)C)C(=O)N(C)[C@@H](CC(C)C)C(=O)N[C@@H](C)C(=O)N[C@H](C)C(=O)N(C)[C@@H](CC(C)C)C(=O)N(C)[C@@H](CC(C)C)C(=O)N(C)[C@@H](C(C)C)C(=O)N1C` [CYCLOSPORINE], the “inhibition (INH)” value in [2] is 69.77%.
As for `COc1ccc(-c2nnc(SCc3ccc(Cl)cc3)o2)c(O)c1`, the OD in series [1] worked out at 0.87. Also, the “inhibition (INH)” value in series [2] is reported as 11.96%.
In turn, `COc1cccc(CSc2nnc(-c3ccc(OC)cc3O)o2)c1` yielded an OD in series [1] of 0.71. In addition, the “inhibition (INH)” value in series [2] is 11.06%.
Taken in the same sequence, the figures for `Cc1ccc(-c2nnc(SCc3ccccc3)o2)c(O)c1` were 0.86 and 9.08%.
The matching figures for `Cc1ccc(-c2nnc(SCc3ccc(F)cc3)o2)c(O)c1`: 0.82 and 4.5%.
`COc1ccc(-c2nnc(SCc3cccc([N+](=O)[O-])c3)o2)c(O)c1`: the pIC50 in series [3] is 5.61; in [4], under 4.00; in series [5] it was 4.75; in series [6] it was 4.53. In addition, the OD in series [1] came out at 0.86. Also, in [2], the “inhibition (INH)” value came out at 19.33%.
Turning to `O=c1cc(N2CCOCC2)oc2c(-c3ccccc3)cccc12` [LY-294002], the pIC50 in [6] was 6.24.
On to `COc1ccc(-c2nnc(SCc3ccc(C)cc3)o2)c(O)c1`, for which the OD in series [1] came out at 0.9. Also, the “inhibition (INH)” value in series [2] turned out to be 6.29%.
Taken in the same sequence, the figures for `Cc1ccc(CSc2nnc(-c3ccc(C)cc3O)o2)cc1` were 0.65 and 11.42%.
Turning to `Cc1ccc(-c2nnc(SCc3ccc([N+](=O)[O-])cc3)o2)c(O)c1`, the Activity in series [7] was found to be 26.59%; in series [8], 6.69%; in series [9], 2.16%; in series [10] it was 96.35%; in [11], 6.26%; in [12], 27.4%. The Activity entry in series [13] is “Dose-dependent effect”. The negative-log IC50 (pIC50) in [3] was 6.51; in [4], under 4.00; in series [5], 4.26; in series [6], 4.59. The same compound displayed an OD in [1] of 0.89. Further, the “inhibition (INH)” value in series [2] is recorded as 38.76%.
`COc1ccc(CSc2nnc(-c3ccc(OC)cc3O)o2)cc1`: in [1], the OD is 0.75. In addition, the “inhibition (INH)” value in series [2] was found to be 11.33%.
As for `COc1ccc(-c2nnc(SCc3ccc(F)cc3)o2)c(O)c1`, the pIC50 in [3] is 6.01; in series [4] it was under 4.00; in series [5] it was 4.51; in [6] it was 4.94. Moreover, in series [1], the OD came to 0.87. In addition, in series [2], the “inhibition (INH)” value stood at 29.32%.
Take `COc1ccc(-c2nnc(SCc3cccc(Cl)c3)o2)c(O)c1`: the pIC50 is 5.73 in [3], 4.36 in series [4], 4.81 in [5] and under 4.00 in series [6]. The OD in [1] is on record as 0.9. For the same compound, in [2], the “inhibition (INH)” value came to 22.03%.
